This data set is classed as in vivo, mice. The procedure, abridged: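 Adult male C57BL/6J mice (20–25 g), single i.v. injection 10 mg/kg in 10% Solutol in saline; 5 mice per time point killed at 2, 5, 15, 30, 60 min, cardiac blood centrifuged for plasma. Plasma precipitated with ice-cold acetonitrile containing internal standard, supernatant diluted with water; C8 reversed-phase LC-MS/MS, positive-ion MRM m/z 578.1→217.1/245.0; calibration 0.5–500 ng/mL; non-compartmental analysis.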

Setting [1] is: male, C57BL/6J, mouse, plasma, iv, 10 mg/kg.

Results on 1 compound are retold here after PMC4956519 (Journal of chromatography. B, Analytical technologies in …, 2016).

Where a SMILES comes first, the peptide text is derived from it.

As usually defined, the AUC(0-inf) is total exposure, with the tail of the curve extrapolated. A low value points to less exposure. As usually defined, the Cmax is the peak of the concentration-time curve. In general, Vd refers to the apparent volume that relates the amount in the body to the concentration in plasma or blood. Broadly, the clearance is a measure of how efficiently the substance is removed, as volume per time. Read a low clearance as inefficient removal. One may read the half-life as how long it takes for the measured level to halve. The low end stands for rapid decline, the high end for slow decline. For `O=C1N[C@H](Cc2c[nH]c3ccccc23)C(=O)N[C@@H](Cc2ccccc2)C(=O)N2CCC[C@@H]2C(=O)N[C@H]1Cc1ccccc1` [[D-Trp]CJ-15,208, cyclo[Phe-D-Pro-Phe-D-Trp]] (HELM PEPTIDE1{F.[dP].F.[dW]}$PEPTIDE1,PEPTIDE1,1:R1-4:R2$$$V2.0), for the setting “10 mg/kg i.v. to mice, LC-MS/MS”, the “Time to almost complete elimination from plasma” value was at most 1 h. Also, the AUC0-t (male C57BL/6J mice, 10 mg/kg i.v., plasma, LC-MS/MS, non-compartmental analysis, 5 mice per time point) came out at 19124.7 ng·min/mL. Under setting [1], this compound had an AUC(0-inf) of 0.337 µg·h/mL, a C0 of 1.13 µg/mL, a Cmax of 1.02 µg/mL and a Vd of 10.1 L/kg. Under setting [1], this compound displayed a clearance of 29.6 L/h/kg and a half-life of 14.2 min. The “Decline of plasma concentration” value (within 15 minutes after 10 mg/kg i.v. to mice, LC-MS/MS) was “over 50%”.
